In brackets after ≈: the same amount, converted by molar mass.

Common to all, as to assay type: functional
The subject of experiment [1] is MCF7. The experiment in a line: Growth inhibition of human MCF7 cells measured after 48 hrs by sulforhodamine B assay. The following applies: MCF7, 48 h. The method, boiled down: (§1)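 Cells were seeded in RPMI1640 with 5% fetal bovine serum and incubated 24 h before serial dilutions of sample were added. After 48 h exposure, cells were fixed with trichloroacetic acid and stained with sulforhodamine B, and optical density was read by plate reader.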
(In SRB staining, fixed cells bind dye roughly in proportion to their protein.)

A short description of experiment [2]: Growth inhibition of human SF268 cells measured after 48 hrs by sulforhodamine B assay. The following applies: SF-268, 48 h. Summed up:
as §1

Experiment [3] is described as follows: Growth inhibition of human DU145 cells measured after 48 hrs by sulforhodamine B assay. The following applies: DU-145, 48 h. The method, boiled down:
as §1

In experiment [4] the test system is NCI-H460. The experiment in a line: Growth inhibition of human NCI-H460 cells measured after 48 hrs by sulforhodamine B assay. The following applies: NCI-H460, 48 h. Summed up: as §1
Experiment [5] can be described thus: Growth inhibition of human KM20L2 cells measured after 48 hrs by sulforhodamine B assay. The following applies: KM-20L2, 48 h. The method, boiled down: as §1
The nature of experiment [6]: Growth inhibition of human BxPC3 cells measured after 48 hrs by sulforhodamine B assay. Particulars: BXPC-3, 48 h. Summed up: as §1
For experiment [7], the system named is P388. The experiment in a line: Growth inhibition of mouse P388 cells measured after 48 hrs by sulforhodamine B assay. Particulars: P388, 48 h, read-out: ED50 (the source's name).

A word on the GI50: it is the concentration at which growth is held to half of that of the control. A low value points to greater sensitivity of the cells. Regarding `COc1cc(C2C3=C(COC3=O)N(CCc3ccc([N+](=O)[O-])cc3)c3cc4c(cc32)OCO4)cc(OC)c1OC` (stereo not drawn), the GI50 in experiment [1] is 0.08 µg/mL (≈ 0.146 µM); in experiment [2] it was 0.2 µg/mL (≈ 0.366 µM); in experiment [3], 0.3 µg/mL (≈ 0.549 µM); in experiment [4], 0.3 µg/mL (≈ 0.549 µM); in experiment [5], 0.26 µg/mL (≈ 0.476 µM); in experiment [6], 0.39 µg/mL (≈ 0.714 µM).

With `COc1cc(C2C3=C(COC3=O)N(CCc3ccc(Cl)cc3)c3cc4c(cc32)OCO4)cc(OC)c1OC` (stereo not drawn), the GI50 in experiment [1] turned out to be 0.34 µg/mL (≈ 0.634 µM); in experiment [2] it was 0.35 µg/mL (≈ 0.653 µM); in experiment [3], 0.31 µg/mL (≈ 0.578 µM); in experiment [4] it was 0.3 µg/mL (≈ 0.56 µM); in experiment [5], 0.37 µg/mL (≈ 0.69 µM); in experiment [6], 0.54 µg/mL (≈ 1.01 µM). In addition, in experiment [7], the EC50 was determined as 2.6 µg/mL (≈ 4.85 µM).

As for `O=C1OCC2=C1C(c1cccc3c1OCO3)c1cc3c(cc1N2)OCO3` (stereo not drawn), the GI50 is 0.0039 µg/mL (≈ 0.0111 µM) in experiment [1]; 0.0089 µg/mL (≈ 0.0253 µM) in experiment [2]; 0.041 µg/mL (≈ 0.117 µM) in experiment [3]; 0.021 µg/mL (≈ 0.0598 µM) in experiment [4]; 0.065 µg/mL (≈ 0.185 µM) in experiment [6]. Further, the EC50 in experiment [7] amounted to 0.17 µg/mL (≈ 0.484 µM).

`COc1cc(C2C3=C(COC3=O)N(CCc3ccccn3)c3cc4c(cc32)OCO4)cc(OC)c1OC` (stereo not drawn): the GI50 in experiment [1] worked out at 0.32 µg/mL (≈ 0.637 µM); in experiment [2] it was 0.33 µg/mL (≈ 0.657 µM); in experiment [3], 0.42 µg/mL (≈ 0.836 µM); in experiment [4] it was 0.34 µg/mL (≈ 0.677 µM); in experiment [5], 0.29 µg/mL (≈ 0.577 µM); in experiment [6], 0.38 µg/mL (≈ 0.756 µM). For the same compound, the EC50 in experiment [7] was found to be 2.5 µg/mL (≈ 4.97 µM).

Take `COc1cc(C2C3=C(COC3=O)N(CCCO)c3cc4c(cc32)OCO4)cc(OC)c1OC` (stereo not drawn): the concentration for 50% growth inhibition (GI50) in experiment [1] came to 0.34 µg/mL (≈ 0.746 µM); in experiment [2] it was 0.36 µg/mL (≈ 0.79 µM); in experiment [3] it was 0.49 µg/mL (≈ 1.08 µM); in experiment [4] it was 0.33 µg/mL (≈ 0.725 µM); in experiment [5], 0.38 µg/mL (≈ 0.834 µM); in experiment [6], 0.48 µg/mL (≈ 1.05 µM). The EC50 in experiment [7] is 0.28 µg/mL (≈ 0.615 µM).

For the compound `COc1cc(C2C3=C(COC3=O)N(CCc3ccc(F)cc3)c3cc4c(cc32)OCO4)cc(OC)c1OC` (stereo not drawn), the GI50 stood at 0.42 µg/mL (≈ 0.808 µM) in experiment [1]; 0.52 µg/mL (≈ 1 µM) in experiment [2]; 2.5 µg/mL (≈ 4.81 µM) in experiment [3]; 2.3 µg/mL (≈ 4.43 µM) in experiment [4]; 2.4 µg/mL (≈ 4.62 µM) in experiment [5]; 0.9 µg/mL (≈ 1.73 µM) in experiment [6]. In addition, in experiment [7], the EC50 turned out to be 3.3 µg/mL (≈ 6.35 µM).

Turning to `COc1ccc(C2C3=C(COC3=O)Nc3cc(OC)c(OC)c(OC)c32)cc1O` (stereo not drawn), the 50% growth inhibitory concentration (GI50) in experiment [1] is 7 µg/mL (≈ 17.5 µM); in experiment [2], 7.3 µg/mL (≈ 18.3 µM); in experiment [3], greater than 10 µg/mL; in experiment [4], 10.1 µg/mL (≈ 25.3 µM); in experiment [6], 6.5 µg/mL (≈ 16.3 µM). In addition, the EC50 in experiment [7] worked out at 0.78 µg/mL (≈ 1.95 µM).

In the case of `COc1cc(C2C3=C(COC3=O)Nc3cc(OC)c(OC)c(OC)c32)cc(OC)c1OC` (stereo not drawn), the 50% growth inhibitory concentration (GI50) was found to be 1.7 µg/mL (≈ 3.83 µM) in experiment [1]; 3.6 µg/mL (≈ 8.12 µM) in experiment [2]; 3.3 µg/mL (≈ 7.44 µM) in experiment [3]; 3.6 µg/mL (≈ 8.12 µM) in experiment [4]; 5.6 µg/mL (≈ 12.6 µM) in experiment [6]. Also, the EC50 in experiment [7] is 1.3 µg/mL (≈ 2.93 µM).

Consider `COc1cc(C2C3=C(COC3=O)N(C3CCC3)c3cc4c(cc32)OCO4)cc(OC)c1OC` (stereo not drawn), for which the GI50 in experiment [1] amounted to 0.026 µg/mL (≈ 0.0576 µM); in experiment [2], 0.026 µg/mL (≈ 0.0576 µM); in experiment [3], 0.047 µg/mL (≈ 0.104 µM); in experiment [4] it was 0.028 µg/mL (≈ 0.062 µM); in experiment [5], 0.032 µg/mL (≈ 0.0709 µM); in experiment [6], 0.04 µg/mL (≈ 0.0886 µM). Also, the EC50 in experiment [7] turned out to be 0.24 µg/mL (≈ 0.532 µM).

As for `COc1cc(C2C3=C(COC3=O)N(C3CCCCC3)c3cc4c(cc32)OCO4)cc(OC)c1OC` (stereo not drawn), the GI50 was found to be 0.052 µg/mL (≈ 0.108 µM) in experiment [1]; 0.066 µg/mL (≈ 0.138 µM) in experiment [2]; 0.27 µg/mL (≈ 0.563 µM) in experiment [3]; 0.27 µg/mL (≈ 0.563 µM) in experiment [4]; 0.24 µg/mL (≈ 0.5 µM) in experiment [5]; 0.17 µg/mL (≈ 0.355 µM) in experiment [6]. In addition, the EC50 in experiment [7] turned out to be 3.4 µg/mL (≈ 7.09 µM).

In the case of `COc1cc(C2C3=C(COC3=O)Nc3cc4c(cc32)OCO4)cc(OC)c1OC` (stereo not drawn), in experiment [7], the EC50 was 0.0018 µg/mL (≈ 0.00453 µM).

On to `COc1cc([C@@H]2c3cc4c(c(O[C@@H]5O[C@H](CO)[C@@H](O)[C@H](O)[C@H]5O)c3C[C@H]3COC(=O)[C@@H]32)OCO4)cc(OC)c1OC`, for which the GI50 is 0.85 µg/mL (≈ 1.47 µM) in experiment [1]; 0.27 µg/mL (≈ 0.468 µM) in experiment [2]; greater than 1 µg/mL in experiment [3]; 0.28 µg/mL (≈ 0.486 µM) in experiment [4]; greater than 1 µg/mL in experiment [5]; greater than 1 µg/mL in experiment [6]. The EC50 in experiment [7] was 0.21 µg/mL (≈ 0.364 µM).

As to `COc1cc([C@@H]2c3cc4c(c(O)c3C[C@H]3COC(=O)[C@@H]32)OCO4)cc(OC)c1OC` [BETA-PELTATIN A], the concentration for 50% growth inhibition (GI50) in experiment [1] stood at 0.00055 µg/mL (≈ 0.00133 µM); in experiment [2] it was 0.0004 µg/mL (≈ 0.000965 µM); in experiment [3] it was 0.0021 µg/mL (≈ 0.00507 µM); in experiment [4], 0.00077 µg/mL (≈ 0.00186 µM); in experiment [5], 0.0076 µg/mL (≈ 0.0183 µM); in experiment [6], 0.0012 µg/mL (≈ 0.0029 µM). In experiment [7], the EC50 is 0.0031 µg/mL (≈ 0.00748 µM).

With `COc1cc([C@H]2c3cc4c(cc3C[C@H]3COC(=O)[C@H]32)OCO4)cc(OC)c1OC` [ISOPICRODEOXYPODOPHYLLOTOXIN], the EC50 in experiment [7] is less than 0.1 µg/mL.

Take `COc1cc([C@@H]2c3cc4c(cc3[C@H](O)[C@H]3COC(=O)[C@H]23)OCO4)cc(OC)c1OC` [PODOFILOX]: the EC50 in experiment [7] was 0.0043 µg/mL (≈ 0.0104 µM).

The values above are taken from ChEMBL document CHEMBL3808349, “Antineoplastic Agents. 585. Isolation of Bridelia ferruginea Anticancer Podophyllotoxins and Synthesis of 4-Aza-podophyllotoxin Structural Modifications” (2016).
